IC50 and inhibition data for two compounds are collected here from ChEMBL document CHEMBL4020727, “Synthesis and biological evaluation of largazole zinc-binding group analogs” (Bioorg Med Chem, 2017).

Test [1] concerns the target T1, Polyamine deacetylase HDAC10 (Homo sapiens, UniProt Q969S8).
T1 sequence (Q969S8 whole entry): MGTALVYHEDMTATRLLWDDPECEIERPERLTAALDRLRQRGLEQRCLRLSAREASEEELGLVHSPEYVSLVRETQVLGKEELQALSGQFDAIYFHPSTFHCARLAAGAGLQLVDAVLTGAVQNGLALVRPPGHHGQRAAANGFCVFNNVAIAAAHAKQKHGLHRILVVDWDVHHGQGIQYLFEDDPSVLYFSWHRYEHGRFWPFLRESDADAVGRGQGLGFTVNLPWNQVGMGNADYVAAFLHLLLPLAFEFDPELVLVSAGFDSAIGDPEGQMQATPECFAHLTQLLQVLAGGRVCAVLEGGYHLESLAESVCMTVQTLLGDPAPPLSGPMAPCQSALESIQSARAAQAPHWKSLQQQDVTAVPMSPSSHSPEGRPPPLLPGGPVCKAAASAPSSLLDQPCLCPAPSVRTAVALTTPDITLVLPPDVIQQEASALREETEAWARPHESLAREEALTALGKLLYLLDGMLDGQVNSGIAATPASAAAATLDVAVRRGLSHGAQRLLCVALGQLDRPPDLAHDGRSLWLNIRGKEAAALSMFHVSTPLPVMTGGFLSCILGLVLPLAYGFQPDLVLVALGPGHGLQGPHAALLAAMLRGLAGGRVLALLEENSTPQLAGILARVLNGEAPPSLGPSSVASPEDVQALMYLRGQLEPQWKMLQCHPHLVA
Description: Inhibition of N-terminal GST-tagged/C-terminal His-tagged human HDAC10 (1 to 481 residues) expressed in baculovirus infected Sf9 insect cells using BPS HDAC substrate 3 after 30 mins by fluorescence assay. The procedure, abridged:
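Run by a contract lab. Compound incubated with HDAC enzyme, HDAC substrate, BSA and HDAC buffer, in duplicate, at 37 °C for 30 min. Quenched with HDAC developer, then 15 min at room temperature. Fluorescence read at ex 360/em 460 nm. Percent activity = (F−Fb)/(Ft−Fb), using blank and solvent-control wells. IC50 from curve fitting.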

Test [2] addresses T2, Protein deacetylase HDAC6 (Homo sapiens, UniProt Q9UBN7).
T2 sequence (Q9UBN7 whole entry): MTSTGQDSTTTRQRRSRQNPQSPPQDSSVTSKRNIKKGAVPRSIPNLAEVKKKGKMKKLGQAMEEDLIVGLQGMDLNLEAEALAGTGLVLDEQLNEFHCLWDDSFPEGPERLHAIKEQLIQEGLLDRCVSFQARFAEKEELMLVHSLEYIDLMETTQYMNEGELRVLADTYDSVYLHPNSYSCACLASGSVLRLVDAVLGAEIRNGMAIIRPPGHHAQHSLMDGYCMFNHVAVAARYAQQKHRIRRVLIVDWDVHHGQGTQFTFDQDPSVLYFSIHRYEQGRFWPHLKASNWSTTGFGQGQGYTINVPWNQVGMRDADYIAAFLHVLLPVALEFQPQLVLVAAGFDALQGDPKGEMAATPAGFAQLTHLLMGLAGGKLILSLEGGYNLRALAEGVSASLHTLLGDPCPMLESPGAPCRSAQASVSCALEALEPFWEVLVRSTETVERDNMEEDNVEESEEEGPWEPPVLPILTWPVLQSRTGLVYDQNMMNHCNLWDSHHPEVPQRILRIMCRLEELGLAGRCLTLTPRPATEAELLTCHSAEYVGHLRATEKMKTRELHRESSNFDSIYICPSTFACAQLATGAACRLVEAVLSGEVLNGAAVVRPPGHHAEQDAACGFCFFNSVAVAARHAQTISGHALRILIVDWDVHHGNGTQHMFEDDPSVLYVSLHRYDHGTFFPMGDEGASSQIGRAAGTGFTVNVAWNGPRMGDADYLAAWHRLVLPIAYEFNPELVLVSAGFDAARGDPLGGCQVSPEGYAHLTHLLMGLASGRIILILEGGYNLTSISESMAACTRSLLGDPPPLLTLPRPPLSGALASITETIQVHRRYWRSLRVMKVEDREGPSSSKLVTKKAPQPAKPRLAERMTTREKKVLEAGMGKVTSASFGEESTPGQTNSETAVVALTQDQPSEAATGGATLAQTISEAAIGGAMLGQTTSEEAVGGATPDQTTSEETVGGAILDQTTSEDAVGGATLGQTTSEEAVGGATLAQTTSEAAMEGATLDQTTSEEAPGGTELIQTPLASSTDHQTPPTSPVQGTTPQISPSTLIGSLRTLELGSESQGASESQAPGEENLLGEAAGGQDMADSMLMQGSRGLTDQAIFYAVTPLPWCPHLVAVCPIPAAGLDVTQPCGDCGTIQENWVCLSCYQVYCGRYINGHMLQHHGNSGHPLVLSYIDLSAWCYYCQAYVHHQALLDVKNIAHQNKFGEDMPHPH
Description: Inhibition of full length N-terminal GST-tagged human HDAC6 expressed in baculovirus infected Sf9 insect cells using HDAC substrate 3 after 30 mins by fluorescence assay. In a few lines:
(§1)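 Run by a contract lab. Compound incubated with HDAC enzyme, HDAC substrate, BSA and HDAC buffer, in duplicate, at 37 °C for 30 min. Quenched with HDAC developer, then 15 min at room temperature. Percent activity = (F−Fb)/(Ft−Fb), using blank and solvent-control wells. IC50 from curve fitting.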

Test [3] deals with Histone deacetylase 5 (Homo sapiens) (UniProt Q9UQL6). The test can be described thus: Inhibition of full length N-terminal GST-tagged human HDAC5 expressed in baculovirus infected Sf9 insect cells using BPS HDAC class 2a substrate at 10 uM after 30 mins by fluorescence assay relative to control. In a few lines:
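Run by a contract lab. Compound incubated with HDAC enzyme, substrate, bovine serum albumin and HDAC buffer in duplicate for 30 min at 37 °C. Quenched with HDAC developer, 15 min at room temperature, fluorescence read at ex 360/em 460 nm. Activity taken as (F−Fb)/(Ft−Fb) against blank and solvent control wells; IC50 from curve fitting.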

The target of another test is T3, Histone deacetylase 8 (Homo sapiens, UniProt Q9BY41).
T3 sequence (Q9BY41 whole entry): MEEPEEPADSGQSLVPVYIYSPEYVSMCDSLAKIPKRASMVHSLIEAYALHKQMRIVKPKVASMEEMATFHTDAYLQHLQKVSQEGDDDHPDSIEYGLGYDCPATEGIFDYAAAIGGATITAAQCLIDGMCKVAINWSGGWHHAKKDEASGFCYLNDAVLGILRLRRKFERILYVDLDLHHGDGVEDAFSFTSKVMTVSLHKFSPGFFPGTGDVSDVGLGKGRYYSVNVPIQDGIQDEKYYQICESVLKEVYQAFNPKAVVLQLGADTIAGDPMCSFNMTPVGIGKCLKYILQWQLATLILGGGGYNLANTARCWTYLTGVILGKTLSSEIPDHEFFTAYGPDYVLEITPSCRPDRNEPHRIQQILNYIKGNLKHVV
The test can be described thus: Inhibition of full length C-terminal His-tagged human HDAC8 expressed in baculovirus infected Sf9 insect cells using BPS HDAC class 2a substrate after 30 mins by fluorescence assay. In a few lines:
as §1

For another test, the target named is Histone deacetylase 2 (Homo sapiens, UniProt Q92769). The test can be described thus: Inhibition of full length C-terminal FLAG-tagged human HDAC2 expressed in baculovirus infected Sf9 insect cells using BPS HDAC substrate 3 after 30 mins by fluorescence assay. In a few lines:
as §1

Sequence of Histone deacetylase 5 (Homo sapiens) (Q9UQL6 whole entry): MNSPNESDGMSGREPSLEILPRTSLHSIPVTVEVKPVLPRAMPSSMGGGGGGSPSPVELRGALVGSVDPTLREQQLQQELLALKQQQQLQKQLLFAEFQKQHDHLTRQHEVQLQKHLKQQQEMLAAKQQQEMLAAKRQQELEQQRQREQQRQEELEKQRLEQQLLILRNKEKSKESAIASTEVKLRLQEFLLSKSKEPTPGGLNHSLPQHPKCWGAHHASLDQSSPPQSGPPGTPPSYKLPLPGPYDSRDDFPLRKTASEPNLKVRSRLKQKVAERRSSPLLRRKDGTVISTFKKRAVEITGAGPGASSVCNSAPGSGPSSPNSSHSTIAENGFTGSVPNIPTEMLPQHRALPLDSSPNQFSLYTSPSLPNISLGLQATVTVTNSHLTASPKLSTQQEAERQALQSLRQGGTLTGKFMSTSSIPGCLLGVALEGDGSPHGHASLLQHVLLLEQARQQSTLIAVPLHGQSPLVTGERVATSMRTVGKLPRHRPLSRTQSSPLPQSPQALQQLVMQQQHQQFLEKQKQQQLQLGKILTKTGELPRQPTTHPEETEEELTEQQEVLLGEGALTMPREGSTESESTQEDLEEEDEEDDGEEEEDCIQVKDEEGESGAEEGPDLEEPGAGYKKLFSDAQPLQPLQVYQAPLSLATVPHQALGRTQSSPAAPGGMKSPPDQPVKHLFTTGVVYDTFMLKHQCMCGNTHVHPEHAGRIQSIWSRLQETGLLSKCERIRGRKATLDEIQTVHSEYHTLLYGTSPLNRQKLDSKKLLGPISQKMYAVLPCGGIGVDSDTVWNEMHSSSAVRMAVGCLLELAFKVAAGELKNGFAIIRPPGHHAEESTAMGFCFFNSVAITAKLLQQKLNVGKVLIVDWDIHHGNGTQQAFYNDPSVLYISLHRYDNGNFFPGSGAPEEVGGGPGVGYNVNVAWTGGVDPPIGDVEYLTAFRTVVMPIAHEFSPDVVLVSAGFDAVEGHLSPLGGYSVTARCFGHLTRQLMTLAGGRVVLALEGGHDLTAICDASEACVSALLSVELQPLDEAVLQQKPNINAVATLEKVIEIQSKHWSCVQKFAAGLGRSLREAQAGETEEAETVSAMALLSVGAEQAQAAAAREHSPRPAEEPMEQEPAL
Sequence of Histone deacetylase 2 (Q92769 whole entry): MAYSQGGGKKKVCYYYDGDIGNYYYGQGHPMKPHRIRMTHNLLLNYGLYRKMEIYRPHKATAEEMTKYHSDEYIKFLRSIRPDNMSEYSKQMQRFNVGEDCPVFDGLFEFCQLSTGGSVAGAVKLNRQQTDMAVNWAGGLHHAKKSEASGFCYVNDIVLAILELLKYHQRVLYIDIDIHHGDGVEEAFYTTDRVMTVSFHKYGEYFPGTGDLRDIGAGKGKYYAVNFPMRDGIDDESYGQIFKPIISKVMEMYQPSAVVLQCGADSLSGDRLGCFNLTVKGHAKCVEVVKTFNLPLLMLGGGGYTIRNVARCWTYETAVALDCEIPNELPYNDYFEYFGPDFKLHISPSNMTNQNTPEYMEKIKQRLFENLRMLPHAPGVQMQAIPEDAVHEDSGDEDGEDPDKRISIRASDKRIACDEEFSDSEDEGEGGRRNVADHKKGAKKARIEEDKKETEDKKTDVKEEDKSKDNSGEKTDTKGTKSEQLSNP

In the case of `CC(C)[C@@H]1NC(=O)[C@]2(C)CSC(=N2)c2csc(n2)CNC(=O)C[C@@H](/C=C/CCC(=O)NO)OC1=O`, the IC50 in test [1] was determined as 21 nM; in test [2] it was 600 nM; on Histone deacetylase 8 it was 3500 nM; on Histone deacetylase 2, 69 nM. Besides, the inhibition in test [3] came out at 21%.
Regarding `CC(C)[C@@H]1NC(=O)[C@]2(C)CSC(=N2)c2csc(n2)CNC(=O)C[C@@H](/C=C/CCSCCS)OC1=O`, the IC50 in test [1] was 3.6 nM; in test [2], 2800 nM; against Histone deacetylase 8, 9600 nM; against Histone deacetylase 2 it was 90 nM. In test [3], this compound registered an inhibition of 22%.

The term IC50 denotes the concentration at which inhibition is half-maximal. Read a low IC50 as higher potency. Broadly, the inhibition is how much of the control response was suppressed. A low value points to little suppression.
